Only a selection was taken, and hits are over-represented in it overall.
PKD1 kinase inh – inhibitors of human PKD1 kinase; Q15139; PKD1 kinase fluorescence polarization assay; inhibition, % (test concentration not listed); actives 0.056% (n = 200,000)
L major viab – inhibitors of Leishmania major promastigote growth; inhibition, % at 10 µM; actives 9% (n = 200,000); Leishmania major promastigotes, resazurin fluorescence viability;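 note: promastigotes grown with compound for 44 hours at 28 °C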
ABCG2 inh – human ABCG2 inhibition, ABCB1 as counter-screen; inhibition, % at 6.6 µM; IgMXP3 cells, JC-1 efflux, flow cytometry; actives 0.1% (n = 190,000);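 active = inhibition above 80%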;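 note: 0% = DMSO and 100% = nicardipine control wells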
Target sequence (Q9UNQ0 whole entry, looked up): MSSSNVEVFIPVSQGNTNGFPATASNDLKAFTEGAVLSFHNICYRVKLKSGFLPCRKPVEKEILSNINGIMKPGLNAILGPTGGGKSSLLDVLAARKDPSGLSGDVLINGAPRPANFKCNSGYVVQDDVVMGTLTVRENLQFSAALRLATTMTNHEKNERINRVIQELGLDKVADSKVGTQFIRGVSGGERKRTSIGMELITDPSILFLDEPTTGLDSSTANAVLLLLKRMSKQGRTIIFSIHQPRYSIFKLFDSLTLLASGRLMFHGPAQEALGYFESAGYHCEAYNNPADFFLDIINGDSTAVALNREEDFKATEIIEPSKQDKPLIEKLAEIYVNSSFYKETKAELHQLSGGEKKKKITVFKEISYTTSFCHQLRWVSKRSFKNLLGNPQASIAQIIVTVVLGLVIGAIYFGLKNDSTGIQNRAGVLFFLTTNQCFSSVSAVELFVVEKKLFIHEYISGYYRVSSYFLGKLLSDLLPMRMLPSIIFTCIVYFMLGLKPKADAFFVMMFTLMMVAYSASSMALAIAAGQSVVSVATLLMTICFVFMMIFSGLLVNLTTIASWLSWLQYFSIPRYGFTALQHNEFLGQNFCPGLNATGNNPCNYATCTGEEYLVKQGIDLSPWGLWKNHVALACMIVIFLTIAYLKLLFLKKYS
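Read-out basis: Efflux inhibition in percent versus controls | Test system: ABCG2 IgMXP3 and barcoded ABCB1 CCRF-Adr cell mix | Quantity: 3 million cells/mL in well | Schedule: 10 min at 25 °C | Control set: Nicardipine as high control, DMSO as low control | Reagent: JC-1 as fluorescent efflux pump substrate | Signal: Flow cytometry of retained JC-1 fluorescence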
ABCB1 block – human ABCB1 inhibition, ABCG2 as counter-screen | CCRF-Adr cells, JC-1 efflux, flow cytometry | inhibition, % at 6.6 µM | actives 0.067% (n = 190,000) | AID 1326; in the data active = inhibition above about 40%;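 note: 0% = vehicle and 100% = reference inhibitor; higher value means more JC-1 retained so stronger ABCB1 efflux block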
Avidin bead fluor – avidin bead compound fluorescence profile. Avidin beads, compound fluorescence 488/530 nm, flow cytometry; hits give high values. fluorescence (KMESF) at 10 µM. actives 0.38% (n = 220,000). AID 1775; in the data active = fluorescence above about 47
GSH bead fluor – GSH bead compound fluorescence profile. GSH beads flow cytometry, compound fluorescence 488/530 nm; hits give high values. fluorescence (KMESF) at 10 µM. actives 0.25% (n = 190,000); in the data active = fluorescence above about 89;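 note: glutathione beads carrying GST-tagged Bcl family fusion proteins plus one bare bead set; values are compound well signal with DMSO vehicle wells as background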
L major 1uM – L. major promastigote growth inhibition, 1 uM repeat; resazurin fluorescence, 48 h; AID 1258; actives 13% (n = 1,100); shares compounds with L major viab; inhibition, % at 1 µM;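 active = inhibition above about 50% in both repeat tests, limit read from the data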
Active calls of the source: *; / = not tested or not shown. Cut-off read from the data, not from the text of the source, unless noted: active = inhibition above about 50%; inactive = the rest.

SMILES	PKD1 kinase inh	L major viab	ABCG2 inh	ABCB1 block	Avidin bead fluor	GSH bead fluor	L major 1uM
CN(C)c1ccc(/C=N/NS(=O)(=O)c2ccc(Br)cc2)cc1	/	/	/	/	5	/	/
CSCC[C@H](NC(=O)OC(C)(C)C)c1nnc(SCc2cccc(F)c2)o1	6.6	18.3	1.7	0.8	7	57	/
COCCNC(=O)c1cc2cc(Cl)cc(Cl)c2oc1=O	1.0	-5.9	7.2	0.5	10	24	/
CCC(C)(c1nnnn1-c1c(C)cccc1C)N(N=O)c1ccccc1Cl (stereo not given)	-0.6	100.1*	19.9	0.9	11	12	95.2*
c1ccc2c(N3CCCCC3)nnc(N3CCCCC3)c2c1	5.3	28.6	8.0	0.3	13	12	/
COc1ccc(S(=O)(=O)Nc2ccc(C)cc2)cc1N(C)S(=O)(=O)c1ccc(Cl)cc1	1.8	99.2*	1.3	1.0	4	5	-14.5
Cc1cccc(C(=O)Nc2cccc(C(=O)N3CCOCC3)c2)c1	-0.7	20.1	2.9	-0.6	8	40	/
COC(=O)C(=C/C(C)=C/c1cccs1)C(=O)OC	-2.5	62.0*	0.2	-0.4	11	11	20.6
O=C(O)c1cc2c(s1)-c1ccccc1CC2	-5.2	53.0*	4.0	-0.1	14	9	-11.8
CCN(Cc1ccccc1)c1ccc(N=Nc2nn(C)c(C)c2[N+](=O)[O-])cc1	12.0	1.2	0.0	-0.1	13	12	/
CC(=O)OC1C(N2CCCCC2)c2c(ccc(/C=C/C(=O)N3CCCCC3)c2O)OC1(C)C (stereo not given)	-7.8	73.0*	1.1	1.0	11	20	-22.3
CCCCCCCSc1nsc(N)n1	-4.7	69.4*	4.2	1.3	7	49	-11.7
CCCN(CCC)c1nc2ccccc2n2c(C)nnc12	-5.9	82.1*	5.0	1.1	11	15	-9.1
CCOC(=O)Nc1sc2c(c1C(=O)OCC)CCC2	-5.0	2.6	2.6	0.2	9	53	/
COc1ccc(CN2CCN(CCc3ccccc3)C(CCO)C2)cc1Cn1cncn1 (stereo not given)	3.2	39.9	0.5	0.0	5	9	/
FC(F)(F)c1nnc2c(Sc3ccccn3)nc3ccccc3n12	7.1	94.5*	7.7	1.2	7	19	13.6
CCOc1ccc(C2=Nc3ccccc3C(c3ccc(N4CCOCC4)cc3)=NN2)cc1	1.0	62.5*	1.2	0.8	24	16	-2.3
C/C(=N\N=C(/N)c1nonc1N)c1ccc2c(c1)OCO2	/	/	/	/	6	/	/
Cc1cc(-c2nn3c(C)nnc3s2)ccc1NC(=O)C(C)(C)C	13.7	1.9	/	/	/	/	/
CN(Cc1nc(-c2ccc(C(F)(F)F)cc2)no1)C1CCOCC1	-2.7	-1.1	1.9	0.5	10	28	/
Cc1ccc(NC(=O)c2ccc(Br)o2)cc1S(=O)(=O)N(C)C	0.2	59.7*	1.9	-0.2	9	12	-2.6
CC(C)C(=O)Nc1ccc(-c2nc3ccccc3c(=O)o2)cc1	-2.4	-3.3	0.3	-0.2	11	23	/
O=C(CC1(O)C(=O)Nc2cc(Cl)cc(Cl)c21)c1ccccc1O (stereo not given)	-8.5	15.3	1.8	0.3	23	13	/
O=C(O)Cc1ccc2sc(-c3ccccc3)nc2c1	-10.7	72.0*	10.6	0.1	7	11	-5.7
COc1ccccc1OC1OC2COC(c3ccco3)OC2C(O)C1NC(C)=O (stereo not given)	-16.3	65.2*	7.0	/	10	9	-13.3
SMILES	PKD1 kinase inh	L major viab	ABCG2 inh	ABCB1 block	Avidin bead fluor	GSH bead fluor	L major 1uM
CCOC(=O)c1cnc2c(OC)cccc2c1Nc1ccc2c(c1)OCCO2	2.8	52.9*	-1.4	3.4	3	6	12.6
Cc1cc(C(C)(C)C)cc(C)c1Cn1c2[n+](c3ccc(C(F)(F)F)cc31)CCCCC2	-1.9	99.9*	0.0	0.4	8	15	36.8
O=c1[nH]c2ccc(S(=O)(=O)N3CCN(c4ccc(F)cc4)CC3)cc2o1	/	/	/	/	8	/	/
S=C(NCc1ccccn1)Nc1ccc(Cl)cc1	8.7	-3.5	17.4	-0.3	6	32	/
COc1ccc(C(=O)NCS(=O)(=O)c2ccc(C)cc2)cc1	-2.2	-7.1	-0.2	-0.1	37	12	/
Cc1nnc(N2CCCCC2)c2ccccc12	2.7	52.5*	2.4	0.1	7	4	2.2
C=CCn1cccc(/C=C/C(=O)c2ccc(C(C)(C)C)cc2)c1=S	-8.8	100.3*	0.0	-0.2	1	5	65.5*
CC(C)C(NC(=O)c1ccccc1)c1nnc(SCC(=O)Nc2nccs2)n1C (stereo not given)	3.3	49.1	3.7	1.0	30	11	/
COc1ccc(NC(=O)/C(Cl)=C(/Cl)S(=O)Cc2ccccc2Cl)cn1 (stereo not given)	3.5	100.7*	0.8	0.1	7	9	100.4*
O=C(CCc1ccccc1)NNC(=S)NC(=O)c1ccc(Cl)cc1	-5.1	-6.6	-0.1	-0.2	8	15	/
COc1ccc(Oc2ccccc2/C=C/C(=O)O)cc1	-9.8	-11.5	0.0	0.1	33	12	/
Cc1ccc(C2=NNC(=O)C(c3ccc(Cl)cc3)C2)cc1 (stereo not given)	6.4	69.5*	3.8	1.1	7	52	-20.2
Cc1[nH]c2ccccc2c1N=Nc1ccccc1C(=O)O	3.6	68.2*	-10.1	-1.8	4	4	-5.4
CCOC(=O)c1[nH]c(C)c(C(=O)C(C)C)c1C	0.8	3.1	9.8	-0.1	14	43	/
O=[N+]([O-])c1ccc(-n2cnc3ccccc32)c([N+](=O)[O-])c1	2.1	99.6*	3.8	1.5	6	17	21.8
N#Cc1cc(-c2ccccc2)oc1NC(=O)c1ccco1	-1.2	-2.0	4.4	0.3	13	15	/
COc1ccc(N(CC(=O)O)S(=O)(=O)c2ccc(C)cc2)cc1Cl	-4.5	-6.1	-0.6	-0.1	12	17	/
c1ccc2[nH]c(NCCCN3CCOCC3)nc2c1	10.3	1.1	0.0	0.1	40	18	/
COc1cc(CNCC(C)C)cc(Br)c1OCC(=O)Nc1ccccc1	-12.1	100.4*	5.6	0.2	6	19	44.6
COc1ccc(CCNC(=O)COC(=O)/C=C/c2cc(OC)c(OC)c(OC)c2)cc1OC	3.4	-1.2	59.9	-0.2	12	14	/
CCc1ccc(/C=C2\CN(CC)Cc3c2nc2ccccc2c3C(=O)O)cc1	-4.2	53.9*	0.0	-0.2	18	21	-18.7
CC(C)(C)c1ccc(OCC(=O)N/N=C/c2ccc(N3CCOCC3)cc2)cc1	-6.4	0.2	2.4	-2.3	12	21	/

Source: PubChem
